The source of these data is ChEMBL document CHEMBL4699639, “Discovery of Novel 2-Aniline-1,4-naphthoquinones as Potential New Drug Treatment for Leber's Hereditary Optic Neuropathy (LHON)” (J Med Chem, 2020).

The source made the active and inactive calls. The calls are words filed in the database; no cut-off is given here.

Data set [1] has as its system HepG2. As to the kind of experiment: (§1) Suppression of rotenone-induced ATP depletion in human HepG2 cells assessed as rescue of ATP level at 5 uM incubated for 2 hrs by Celltiter-Glo assay relative to control. The data set is classed as functional. In outline: (§2)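 HepG2 cells seeded 10×10^3 per well in 1 g/L glucose, 2% FBS medium the day before. Switched to glucose- and FBS-free medium containing 10 µM rotenone, with compound added at the same time, 2 h at 37 °C. ATP read by CellTiter-Glo luminescence, normalized to DMSO cells without rotenone. Mean ± SEM of ≥3 independent runs. Complex III inhibitors, where used, at 50 nM.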

Data set [2] concerns HepG2. Description: Cytotoxicity against human HepG2 cells assessed as cell reduction in cell viability at 25 uM incubated for 24 hrs by Celltiter-blue assay. The data set is classed as cell-based. The note with it: hepg2, 24 h. An outline of the steps: (§3)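 HepG2 or SH-SY5Y seeded 10×10^3 per well the day before in 1 g/L glucose medium with 2% FBS. Medium replaced with fresh 2% FBS, 1 g/L glucose medium containing compound (25 µM) for 24 h at 37 °C. CellTiter-Blue added for 4 h, fluorescence read at 560/590 nm. Viability given as % of vehicle/untreated cells. Mean ± SEM of ≥3 independent runs.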
In general terms: Resazurin is reduced to fluorescent resorufin, in cell work by metabolically active cells.

The nature of data set [3]: Cytotoxicity against C57BL/6J mouse RGC cells assessed as reduction in number of cells at 100 uM incubated for 24 hrs by Hoechst 33342 staining based counting method. The data set is classed as cell-based. An outline of the steps: (§4)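 Retinal explants from 6–8 month old female wild-type C57BL/6J mice, enucleated eyes placed in ice-cold HBSS. Explants incubated 24 h ex vivo in pre-warmed Neurobasal A with compounds in 0.1% DMSO, alone for toxicity or with 100 µM rotenone for activity. Hoechst 33342-stained nuclei (and anti-RBPMS-positive RGCs) counted in the central retina ganglion cell layer. Mean ± SEM, 1-way ANOVA with Tukey.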

The nature of data set [4]: Suppression of rotenone-induced ATP depletion in human HepG2 cells assessed as rescue of ATP level incubated for 2 hrs by Celltiter-Glo assay relative to control. More on the design: concentration or dose not given beside the values. The data set is classed as functional. In outline:
as §2
For orientation: In ATP-based viability assays light output follows the ATP content of the culture.

Data set [5] concerns HepG2. Description: Cytotoxicity against human HepG2 cells assessed as reduction in cell viability incubated for 24 hrs by Celltiter-blue assay. The data set is classed as cell-based. Conditions: HepG2, 24 h.
The target in data set [6] is NAD(P)H dehydrogenase [quinone] 1 (Homo sapiens) (UniProt P15559). Description: Substrate activity at NQO1 in human HepG2 cells assessed as reduction in cell viability by WST-1 assay. The data set is classed as cell-based. (Tetrazolium dyes change colour on reduction, which living cells bring about.)
NAD(P)H dehydrogenase [quinone] 1 (Homo sapiens), sequence (P15559 whole entry): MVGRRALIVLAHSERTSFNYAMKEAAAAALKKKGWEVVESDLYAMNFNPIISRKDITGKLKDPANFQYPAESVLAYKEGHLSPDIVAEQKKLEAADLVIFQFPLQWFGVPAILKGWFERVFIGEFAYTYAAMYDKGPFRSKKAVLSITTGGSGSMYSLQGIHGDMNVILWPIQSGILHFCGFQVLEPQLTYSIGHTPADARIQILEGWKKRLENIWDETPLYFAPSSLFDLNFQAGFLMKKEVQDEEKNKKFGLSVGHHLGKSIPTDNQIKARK
Data set [7] is described as follows: Suppression of rotenone-induced ATP depletion in human HepG2 cells incubated for 2 hrs by Celltiter-Glo assay. The data set is classed as functional, cell-based. The note with it: HepG2, 2 h. In outline: as §2
Data set [8] in a line: Cytotoxicity against C57BL/6J mouse RGC cells assessed as reduction in number of cells at 50 uM incubated for 24 hrs by Hoechst 33342 staining based counting method. The data set is classed as cell-based. An outline of the steps:
as §4

For data set [9], the target named is NAD(P)H dehydrogenase [quinone] 1 (Homo sapiens) (UniProt P15559). As to the kind of experiment: Substrate activity at NQO1 in human HepG2 cells assessed as reduction in cell viability in presence of NQO1 inhibitor dicoumarol by WST-1 assay. The data set is classed as cell-based.
In data set [10] the test system is HepG2. Description: Suppression of rotenone-induced ATP depletion in human HepG2 cells assessed as rescue of ATP level at 5 uM incubated for 2 hrs in presence of NQO1 inhibitor dicoumarol by Celltiter-Glo assay. The data set is classed as functional, cell-based.
Data set [11] deals with HepG2. Description: Suppression of rotenone-induced ATP depletion in human HepG2 cells assessed as increase in rescue of ATP level at 1 uM incubated for 2 hrs by Celltiter-Glo assay. The data set is classed as functional, cell-based. In outline: as §2
For data set [12], the system named is SH-SY5Y. Description: Cytotoxicity against human SH-SY5Y cells assessed as reduction in cell viability incubated for 24 hrs by Celltiter-blue assay. The data set is classed as cell-based.
For data set [13], the target named is NAD(P)H dehydrogenase [quinone] 1 (Homo sapiens) (UniProt P15559). Description: Substrate activity at recombinant NQO1 (unknown origin) assessed as reduction in NADH level at 20 uM measured for 6 mins by microplate reader analysis.
Data set [14] in a line: Cytotoxicity against human HepG2 cells assessed as cell viability at 25 uM incubated for 24 hrs by Celltiter-blue assay relative to control. The data set is classed as cell-based. The note with it: read-out: Activity. An outline of the steps:
as §3

Data set [15] has as its system HepG2. Description: Suppression of rotenone-induced ATP depletion in human HepG2 cells assessed as rescue of ATP level at 5 uM incubated for 2 hrs in presence of complex III inhibitor myxothiazol by Celltiter-Glo assay. The data set is classed as functional, cell-based. An outline of the steps: as §2
The subject of data set [16] is SH-SY5Y. Description: Cytotoxicity against human SH-SY5Y cells assessed as reduction in cell viability by WST-1 assay. The data set is classed as cell-based.
Data set [17] deals with HepG2. As to the kind of experiment: Suppression of rotenone-induced ATP depletion in human HepG2 cells assessed as rescue of ATP level at 5 uM incubated for 2 hrs in presence of NQO1 irreversible inhibitor ES936 by Celltiter-Glo assay. The data set is classed as functional, cell-based.
Another data set relates to RGC. Description: Cytoprotection against rotenone-induced C57BL/6J mouse retinal ganglion cells loss assessed as increase in cell survival at 3 uM incubated for 24 hrs by Hoechst 33342 staining based counting method. The note with it: in the assay text read “anti-RBPMS antibody staining” for “Hoechst 33342 staining”. The data set is classed as functional, tissue-based. An outline of the steps:
as §4

Data set [18] has as its system SH-SY5Y. As to the kind of experiment: Cytotoxicity against human SH-SY5Y cells assessed as reduction in cell viability at 25 uM incubated for 24 hrs by Celltiter-blue assay. The data set is classed as cell-based. An outline of the steps: as §3
Data set [19] has as its system HepG2. As to the kind of experiment: Suppression of rotenone-induced ATP depletion in human HepG2 cells assessed as rescue of ATP level at 5 uM incubated for 2 hrs in presence of complex III inhibitor antimycin by Celltiter-Glo assay. The data set is classed as functional, cell-based. An outline of the steps:
as §2

A short description of data set [20]: Cytotoxicity against […] assessed as reduction in cell viability by WST-1 assay. Conditions: r28. The data set is classed as cell-based.
The test system of data set [21] is HepG2. As to the kind of experiment: Suppression of rotenone-induced ATP depletion in human HepG2 cells assessed as increase in rescue of ATP level at 0.1 to 1 uM incubated for 2 hrs by Celltiter-Glo assay. The data set is classed as functional, cell-based. Conditions: dose microM 0.1-1, time 2.0 hrs. In outline:
as §2

Data set [22] in a line: Cytotoxicity against C57BL/6J mouse RGC cells at 20 uM incubated for 24 hrs by Hoechst 33342 staining based counting method. The data set is classed as cell-based. In outline:
as §4

Data set [23] can be described thus: as §1. The data set is classed as functional. An outline of the steps: as §2
Data set [24] can be described thus: Cytoprotection against rotenone-induced C57BL/6J mouse retinal ganglion cells loss assessed as cell survival at 10 uM incubated for 24 hrs by Hoechst 33342 staining based counting method (reference value: 41%). The data set is classed as functional. The note with it: RGC, read-out: Activity. An outline of the steps:
as §4

For the compound `NC1=C(Cl)C(=O)c2ccccc2C1=O`, in the data set on HepG2 [1], the result was inactive.

In the case of `O=C1C(Cl)=C(NCCC(F)(F)F)C(=O)c2ccccc21`, the result in the data set on HepG2 [1] was inactive.

Take `CSC1=C(Nc2ccc(F)c(C(F)(F)F)c2)C(=O)c2ccccc2C1=O`: the Activity result with HepG2 [2] is on record as “Toxic”; in data set [3] it was “Toxic”; in [4] it was 55.7%; in data set [8], “Non-Toxic”; in the data set with SH-SY5Y [16] it was “Non-Toxic”; in the data set with SH-SY5Y [18], “Toxic”. Besides, the Activity result in data set [20] is on record as “Non-Toxic”. Besides, the values for the IC50 in the data set with HepG2 [5] and in the data set with SH-SY5Y [12] were 30.5 µM and over 100 µM, respectively. Further, the outcome (in data set [6]; with HepG2 [11]; in [13]; in the data set with RGC; with HepG2 [21]) was Active. Moreover, the EC50 (in general, the concentration that produces a half-maximal response) in data set [7] came out at 0.36 µM. Also, the outcome (in data set [9]; with HepG2 [10]; in the data set with HepG2 [15]; with HepG2 [17]; in the data set on HepG2 [19]) was inactive. The viability at 24 h, 25 µM in data set [14] stood at 76.9%.

In the case of `COC1=C(Nc2ccc(F)c(C(F)(F)F)c2)C(=O)c2ccccc2C1=O`, the Activity in data set [4] is listed as 58.6%; with SH-SY5Y [16], “Non-Toxic”; in the data set on SH-SY5Y [18] it was “Non-Toxic”; in [20] it was “Non-Toxic”. The IC50 with HepG2 [5] and in the data set on SH-SY5Y [12] was over 100 µM in each case. Besides, the outcome (in data set [6]; in the data set with HepG2 [11]; in data set [13]; with HepG2 [21]) was Active. This compound also had an EC50 in [7] of 0.46 µM. The outcome (in data set [9]; in the data set with HepG2 [10]; with HepG2 [15]; in the data set on HepG2 [17]; with HepG2 [19]) was inactive. The viability at 24 h, 25 µM in [14] is 96.5%.

Take `COC1=C(OC)C(=O)C(CCCCCCCCCCO)=C(C)C1=O` [IDEBENONE]: the Activity is recorded as 44.3% in [4], “Toxic” in data set [22], 70% in [23] and “Toxic” in the data set on SH-SY5Y [18]. For the same compound, the IC50 – broadly, the concentration needed to halve the response being measured – amounted to 64.5 µM with HepG2 [5] and 15.9 µM in the data set on SH-SY5Y [12]. For the same compound, the response in [7] was half-maximal at 0.94 µM (EC50). Further, the viability at 24 h, 25 µM in data set [14] was determined as 92.8%. The outcome in the data set with HepG2 [15] and in the data set with HepG2 [19] was inactive. Besides, in [24], the viability at 10 µM turned out to be 73%. The outcome in the data set on HepG2 [21] was Active.
